What is called Ki is the dissociation constant of the complex between target and ligand, obtained from inhibition or displacement. A high value points to lower affinity.

The values that follow come from ChEMBL document CHEMBL4477185, “Anacardic Acids from Knema hookeriana as Modulators of Bcl-xL/Bak and Mcl-1/Bid Interactions” (J Nat Prod, 2016).

Calls of active or inactive are those of the source. No cut-off for these calls is given here. Bounds are passed on as bounds.

For one assay, the target named is Bcl-xL/BAK (Homo sapiens, UniProt Q07817). In words: Inhibition of His-tagged Bcl-xL/5-carboxyfluorescein-Bak (unknown origin) after 1 hr by fluorescence polarization assay. In kind it is protein assay. The method, boiled down:
(§1)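 Fluorescence polarization competition: a small molecule competes with a fluorescent-tagged BH3 peptide (Bak for Bcl-xL, Bid for Mcl-1) for binding to the anti-apoptotic protein. Run in triplicate.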
(Polarisation of emitted light reports the rotation of a fluorescent probe.)

For assay [1], the target named is Induced myeloid leukemia cell differentiation protein Mcl-1/BH3-interacting domain death agonist (Homo sapiens, UniProt Q07820). In words: Inhibition of His-tagged Mcl-1/5-carboxyfluorescein-Bid (unknown origin) after 1 hr by fluorescence polarization assay. The format is protein assay. The method, boiled down: as §1
A further assay has as its system HCT-116. In words: Cytotoxicity against human HCT116 cells assessed as decrease in cell viability after 72 hrs by resazurin dye based fluorescence assay. In kind it is functional. (Resazurin is reduced to fluorescent resorufin, in cell work by metabolically active cells.)
The target of assay [2] is T1, BH3-interacting domain death agonist (Homo sapiens) (UniProt P55957).
T1 sequence (whole entry): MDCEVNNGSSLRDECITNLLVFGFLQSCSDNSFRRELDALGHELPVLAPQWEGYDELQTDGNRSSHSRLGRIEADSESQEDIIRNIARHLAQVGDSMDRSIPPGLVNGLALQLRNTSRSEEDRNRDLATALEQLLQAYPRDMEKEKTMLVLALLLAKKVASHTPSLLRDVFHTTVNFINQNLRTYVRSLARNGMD
In words: Binding affinity to Bid (unknown origin) assessed as micelles formation at 0.25 to 5 equivalent by 1H NMR spectra analysis.

Assay [3] concerns the target T1, BH3-interacting domain death agonist (Homo sapiens). Description: Binding affinity to Bid (unknown origin) at 2 equivalent assessed as interaction at Asp16/Ser17/Met18/Asp19 and Arg20 residues by 2D 1H-1H TOCSY analysis.
Assay [4] shares this target. In words: Binding affinity to Bid (unknown origin) assessed as induction of chemical shift perturbations by NMR titration method.
Assay [5] concerns the target Bcl-2-like protein 1 (Homo sapiens) (UniProt Q07817). In words: Binding affinity to Bcl-XL (unknown origin) assessed as effect on protein HN resonances at 1.5 equivalent by HSQC 1H-15N NMR spectroscopy. An outline of the steps:
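Ligand titration into Bcl-xL, followed by 1H-15N HSQC spectra recorded on an 800 MHz spectrometer with a 5 mm z-gradient TCI cryoprobe.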

In assay [6] the target is Induced myeloid leukemia cell differentiation protein Mcl-1 (Homo sapiens) (UniProt Q07820). Description: Binding affinity to Mcl-1 (unknown origin) assessed as effect on protein HN resonances at 1.5 equivalent by HSQC 1H-15N NMR spectroscopy.
Sequence of Induced myeloid leukemia cell differentiation protein Mcl-1 (Homo sapiens) (Q07820 whole entry): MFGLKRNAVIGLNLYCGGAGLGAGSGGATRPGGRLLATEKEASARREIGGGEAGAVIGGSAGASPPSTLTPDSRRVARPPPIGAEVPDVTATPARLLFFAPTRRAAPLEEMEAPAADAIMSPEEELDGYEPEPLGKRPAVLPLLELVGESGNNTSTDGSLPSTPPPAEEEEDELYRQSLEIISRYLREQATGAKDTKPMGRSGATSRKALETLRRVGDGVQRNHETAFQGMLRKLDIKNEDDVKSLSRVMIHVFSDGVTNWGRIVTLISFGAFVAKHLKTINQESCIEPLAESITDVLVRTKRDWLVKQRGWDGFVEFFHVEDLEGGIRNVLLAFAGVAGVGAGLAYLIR

Sequence of Induced myeloid leukemia cell differentiation protein Mcl-1/BH3-interacting domain death agonist (Q07820 whole entry, one chain of several, the tested form may be a part): as the sequence (Q07820 whole entry) above
Sequence of Bcl-xL/BAK (Q07817 whole entry): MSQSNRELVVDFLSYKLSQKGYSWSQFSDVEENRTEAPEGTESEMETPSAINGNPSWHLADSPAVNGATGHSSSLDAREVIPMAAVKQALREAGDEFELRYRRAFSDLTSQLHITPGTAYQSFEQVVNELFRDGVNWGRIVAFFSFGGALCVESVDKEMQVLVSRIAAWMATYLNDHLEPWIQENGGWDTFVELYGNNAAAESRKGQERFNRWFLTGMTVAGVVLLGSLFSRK
Sequence of Bcl-xL/BAK (Q16611 whole entry, further chain): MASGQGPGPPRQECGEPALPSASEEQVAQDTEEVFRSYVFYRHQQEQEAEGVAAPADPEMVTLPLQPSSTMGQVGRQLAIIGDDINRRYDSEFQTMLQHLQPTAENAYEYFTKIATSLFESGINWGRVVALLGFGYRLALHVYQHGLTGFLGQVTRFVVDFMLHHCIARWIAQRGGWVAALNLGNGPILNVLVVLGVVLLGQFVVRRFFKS
Sequence of Bcl-2-like protein 1 (Homo sapiens) (Q07817 whole entry): as the sequence (Q07817 whole entry) above

`CCCCCCCCCCCCCc1cccc(O)c1`: the inhibition constant (Ki) was > 23 µM on Bcl-xL/BAK and > 33 µM in assay [1].

`CCCCCCCCCCCc1cccc(O)c1C(=O)O`: the Ki was determined as 1.2 µM on Bcl-xL/BAK and 0.7 µM in assay [1]. Besides, the outcome in the assay on HCT-116 was inactive.

As to `CCCCCCCCCc1cccc(O)c1C(=O)O`, the inhibition constant Ki on Bcl-xL/BAK was > 23 µM; in assay [1], 17.7 µM. Also, in the assay on HCT-116, the outcome was inactive.

With `CCCC/C=C\CCCCCCCc1cccc(O)c1C(=O)O`, the inhibitory constant (Ki) on Bcl-xL/BAK came out at 0.3 µM; in assay [1], 0.2 µM. Further, the result in the assay on HCT-116 was inactive.

`O=C(O)c1c(O)cccc1CCCCCCCCc1ccccc1`: the Ki was found to be 16.3 µM at Bcl-xL/BAK and 3.7 µM in assay [1]. Also, the outcome in the assay with HCT-116 was inactive.

Turning to `CCCC/C=C\CCCCCc1cccc(O)c1C(=O)O`, the Ki on Bcl-xL/BAK stood at 3.2 µM; in assay [1] it was 5.8 µM. The outcome in the assay on HCT-116 was inactive.

For the compound `CCCC/C=C\CCCCCCCc1cc(O)cc(O)c1C(C)=O`, the values for the Ki (on Bcl-xL/BAK; in assay [1]) were > 23 µM and > 33 µM, respectively.

Turning to `CC(C)=CCC[C@@H](C)[C@H]1C=C[C@@]2(C(=O)O)[C@H](CC(C)=C[C@@H]2/C=C(\C)C2CCC(C(=O)O)CC2)C1` (some centres undefined) [MEIOGYNIN A], the Ki at Bcl-xL/BAK is 2.6 µM.

Regarding `CCCC/C=C\CCCCCCCc1cccc(O)c1`, the results for the Ki (on Bcl-xL/BAK; in assay [1]) were > 23 µM and > 33 µM, respectively.

Turning to `CCCC/C=C\CCCCCc1cc(O)cc(O)c1C(C)=O`, the figures for the Ki (on Bcl-xL/BAK; in assay [1]) were > 23 µM and > 33 µM, respectively.

As to `CCCCCCCCCCCc1cc(O)cc(O)c1C(C)=O`, the Ki at Bcl-xL/BAK was > 23 µM; in assay [1], > 33 µM.

As for `CCCCCCCCCCCCCc1cccc(O)c1C(=O)O` [GINKGOLIC ACID 13:0], the inhibition constant (Ki) (at Bcl-xL/BAK; in assay [1]) was 0.2 µM in each case. Besides, the result (with HCT-116; in assay [5]; in assay [6]) was inactive. For the same compound, in assay [2], the Activity entry was “Dose-dependent effect”. Moreover, the outcome in assay [3] and in assay [4] was Active.
